This is an account of results in ChEMBL document CHEMBL1153231, “Novel thioamide derivatives as neutral CB1 receptor antagonists” (Bioorg Med Chem Lett, 2010).

Values after ≈ are worked out from the molar mass of the structure shown.

Data set [1] in a line: Aqueous solubility of the compound. The class given is physicochemical.
A further data set has as its target Cannabinoid receptor 1 (Homo sapiens, UniProt P21554). In words: Agonist activity at human CB1 receptor assessed as stimulation of [35S]GTPgammaS binding. The data set is classed as functional.
The nature of data set [2]: Plasma concentration in mouse at 20 umol/kg, po after 6 hrs. The class given is ADME, organism-based. An outline of the steps: (§1)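 Cafeteria-diet-induced obese mice were given repeated peroral doses. Plasma and brain tissue were sampled 0.5 h, 2 h and 6 h after the last dose, and after a 7-day washout. Levels of both the parent thioamide and its carboxamide counterpart were measured in the same samples. Plasma levels are per litre and brain levels per gram of tissue.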

A short description of data set [3]: Plasma concentration in mouse at 20 umol/kg, po after 2 hrs. The data set is classed as ADME, organism-based. In outline: as §1
Data set [4] is described as follows: Drug level in mouse brain at 20 umol/kg, po after 2 hrs. The class given is ADME, organism-based. In outline:
as §1

A short description of data set [5]: Plasma concentration in mouse at 20 umol/kg, po after 0.5 hrs. The data set is classed as ADME, organism-based. In outline: as §1
A short description of data set [6]: Plasma concentration in mouse at 20 umol/kg, po after 7 days. The class given is ADME, organism-based. In outline: as §1
The nature of data set [7]: Drug level in mouse brain at 20 umol/kg, po after 6 hrs. The data set is classed as ADME, organism-based. In outline: as §1
A short description of data set [8]: Drug level in mouse brain at 20 umol/kg, po after 0.5 hrs. The class given is ADME, organism-based. An outline of the steps: as §1
For data set [9], the system named is Mus musculus. In words: Reduction in body weight of diet induced obese C57BL/6 mouse at 20-60 umol/kg after 1 week relative to control. The class given is functional. Also on record: scale not given: the % may be the effect or the level left. In outline:
(§2)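 The test agents were given perorally to cafeteria-diet-induced obese mice over 1–3 weeks. Body weight was tracked as a percentage of initial body weight and compared with vehicle-treated animals.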

Data set [10] can be described thus: Drug level in mouse brain at 20 umol/kg, po after 7 days. The data set is classed as ADME, organism-based. An outline of the steps:
as §1

The subject of data set [11] is Mus musculus. In words: Reduction in body weight of diet induced obese C57BL/6 mouse at 20 umol/kg after 1 to 3 weeks relative to control. Set-up: scale not given: the % may be the effect or the level left. The class given is functional. An outline of the steps:
as §2

Cannabinoid receptor 1, sequence (P21554 whole entry): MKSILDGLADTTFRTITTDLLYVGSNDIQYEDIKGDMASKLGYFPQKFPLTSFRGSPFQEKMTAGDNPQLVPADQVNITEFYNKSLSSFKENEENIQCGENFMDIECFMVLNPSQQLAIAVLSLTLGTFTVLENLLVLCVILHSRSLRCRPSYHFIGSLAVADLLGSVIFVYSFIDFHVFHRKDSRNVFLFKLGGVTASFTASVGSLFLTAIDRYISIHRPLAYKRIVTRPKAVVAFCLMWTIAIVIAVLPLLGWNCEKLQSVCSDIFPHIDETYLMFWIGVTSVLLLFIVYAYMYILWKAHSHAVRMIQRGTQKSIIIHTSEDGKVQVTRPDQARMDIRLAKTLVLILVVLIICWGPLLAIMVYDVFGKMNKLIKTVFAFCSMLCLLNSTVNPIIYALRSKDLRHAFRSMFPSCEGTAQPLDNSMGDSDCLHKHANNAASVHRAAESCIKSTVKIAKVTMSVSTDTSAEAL

In data set [1], `O=C(NC1CCCCC1)c1cnc(-c2ccc(Cl)cc2)c(-c2ccc(Cl)cc2)n1` displayed a solubility below 0.1 µM. For the same compound, the IC50 at Cannabinoid receptor 1 came to 16.6 nM.
In the case of `FC1(F)CCC(NC(=S)c2cnc(-c3ccc(Cl)cc3)c(-c3ccc(Cl)cc3)n2)CC1`, the solubility in [1] amounted to 6.6 µM (≈ 3.16 µg/mL). Also, the IC50 on Cannabinoid receptor 1 was 4.5 nM.
As for `COCc1nc(-c2ccc(Cl)cc2)c(-c2ccc(Cl)cc2)nc1C(=O)NC1CCC(F)(F)CC1`, the concentration at 6 h was 148 nM in [2] and 0.07 µmol/g in [7]. In addition, the values for the concentration at 2 h in data set [3] and in data set [4] were 153 nM and 0.08 µmol/g, respectively. In addition, the concentration at 0.5 h in [5] is 136 nM; in data set [8] it was 0.05 µmol/g. In addition, in [6], the concentration at 168 h came out at 24 nM. Besides, the solubility in data set [1] is below 0.1 µM. In addition, the IC50 on Cannabinoid receptor 1 stood at 2.9 nM.
As for `COCc1nc(-c2ccc(Cl)cc2)c(-c2ccc(Cl)cc2)nc1C(=S)NC1CCC(F)(F)CC1`, the concentration at 6 h stood at 137 nM in data set [2] and 0.14 µmol/g in data set [7]. Besides, the concentration at 2 h in data set [3] came to 604 nM; in data set [4], 0.32 µmol/g. Also, the results for the concentration at 0.5 h in data set [5] and in data set [8] were 403 nM and 0.18 µmol/g, respectively. The compound also had an Activity in the data set with Mus musculus [9] of 85%. Further, the figures for the concentration at 168 h in [6] and in data set [10] were 32 nM and 0.05 µmol/g, respectively. Also, the solubility in data set [1] was below 0.1 µM. The IC50 on Cannabinoid receptor 1 amounted to 2.4 nM.
`O=C(NC1CCC(F)(F)CC1)c1cnc(-c2ccc(Cl)cc2)c(-c2ccc(Cl)cc2)n1`: the solubility in data set [1] was below 0.1 µM. Moreover, the IC50 at Cannabinoid receptor 1 worked out at 5.3 nM.
The corresponding values for `S=C(NC1CCCCC1)c1cnc(-c2ccc(Cl)cc2)c(-c2ccc(Cl)cc2)n1` are 6.1 µM (≈ 2.7 µg/mL) and 5.8 nM.
`Cc1c(C(=O)NN2CCCCC2)nn(-c2ccc(Cl)cc2Cl)c1-c1ccc(Cl)cc1` [RIMONABANT]: the concentration at 6 h was determined as 900 nM in [2] and 0.68 µmol/g in data set [7]. For the same compound, the concentration at 2 h was found to be 1950 nM in data set [3] and 1.69 µmol/g in [4]. Moreover, the concentration at 0.5 h is 1360 nM in [5] and 1.11 µmol/g in [8]. In [1], this compound showed a solubility below 1.1 µM. The Activity with Mus musculus [11] is recorded as 85%.
